# Bioassay records as filed in PubChem BioAssay.
# SIAE inh = human SIAE inhibitors, primary screen, biochemical, fluorescence polarization, FP-Rh probe, 1536-well HTS | SIAE FP-Rh probe binding | inhibition, % at 9.66 µM | 370,000 compounds, 0.69% hits;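 active means inhibition above a cutoff: mean of compounds within the control limits plus 3 SD of those, cut at about 17% in these data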;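 further: 0% = plate median of compound wells and 100% = probe without SIAE protein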
# PAD4 inh = human PAD4 inhibitors, primary screen, biochemical, fluorescence polarization, 1536-well format; Protein-arginine deiminase type-4 (Homo sapiens), Q9UM07; recombinant PAD4, RCA probe fluorescence polarization; inhibition, % at 6.36 µM; 330,000 compounds, 0.41% hits; AID 485272, 2010;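 active means percent inhibition above a cutoff equal to the mean of all tested compounds plus 3 SD, cut at about 15% in these data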;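 further: 0% = PAD4 with RCA probe and DMSO and 100% = probe without PAD4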
# TCR-CD3 inh = inhibitors of human TCR-CD3 interaction, primary screen, biochemical, fluorescence, TAMRA-labeled TCR probe; T-cell receptor (TCR); inhibition, % at 9.4 µM; 360,000 compounds, 0.37% hits; AID 651800, 2012; in the data active means inhibition above about 19%;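 further: recombinant mutant TCR 2C K166C tagged with TAMRA read by polarization; 0% = receptor in buffer alone and 100% = receptor with positive control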
# TDP2 absorb = human TDP2 enzyme inhibitors, primary screen, biochemical, epi absorbance, recombinant enzyme; Tyrosyl-DNA phosphodiesterase 2 (Homo sapiens), O95551; T5PNP hydrolysis, p-nitrophenol absorbance 415 nm; inhibition, % at 12.8 µM; 370,000 compounds, 0.34% hits;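 active means inhibition above the mean of all tested compounds plus 3 SD, set per campaign, cut at about 25% in these data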;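 further: 0% = DMSO with enzyme and 100% = buffer with substrate but no TDP2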
#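 Incubation: 2 h at 37 °C; Test system: recombinant human TDP2; Quantity: enzyme 120 nM; Read-out basis: percent inhibition; Medium: 50 mM Tris-HCl pH 7.5 with Mg2+, KCl, DTT, BSA; Repeats: single replicate; Compound: 12.8 µM single point, 1% DMSO; Signal: epi absorbance; Reagent: 5 mM T5PNP chromogenic substrate; Benchmarks: no-enzyme high, DMSO-plus-enzyme low.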
# HTRA1 inh = HTRA1 serine protease inhibitors, primary screen, biochemical, fluorescence polarization, HTS; Q92743; recombinant HTRA1, FP-rhodamine activity-based probe; inhibition, % at 5.96 µM; 340,000 compounds, 0.5% hits; in the data active means inhibition above about 36%;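 further: 0% = enzyme with DMSO and 100% = wells lacking enzyme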
# Target sequence (Q92743 whole entry, looked up): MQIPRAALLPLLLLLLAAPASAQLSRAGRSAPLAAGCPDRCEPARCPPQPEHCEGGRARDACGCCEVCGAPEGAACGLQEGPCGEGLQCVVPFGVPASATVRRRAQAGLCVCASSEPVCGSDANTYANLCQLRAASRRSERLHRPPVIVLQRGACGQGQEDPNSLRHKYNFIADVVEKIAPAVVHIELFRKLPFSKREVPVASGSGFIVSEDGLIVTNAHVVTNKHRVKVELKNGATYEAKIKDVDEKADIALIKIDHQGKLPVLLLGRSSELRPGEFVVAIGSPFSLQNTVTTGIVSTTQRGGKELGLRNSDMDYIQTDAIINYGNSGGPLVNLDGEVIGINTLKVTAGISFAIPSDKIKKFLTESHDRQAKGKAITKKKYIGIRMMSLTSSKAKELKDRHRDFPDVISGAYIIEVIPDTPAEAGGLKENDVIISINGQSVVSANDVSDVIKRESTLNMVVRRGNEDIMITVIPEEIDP
# mABHD4 FP = ABHD4 inhibitors, primary screen, biochemical, fluorescence polarization, mouse; (Lyso)-N-acylphosphatidylethanolamine lipase (Mus musculus), Q8VD66; purified mABHD4, FP-Rh probe fluorescence polarization; inhibition, % at 8.92 µM; 370,000 compounds, 0.54% hits;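 active means inhibition exceeding the mean over every tested compound plus 3 SD, cut at about 30% in these data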;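 further: 0% = plate median of compound wells and 100% = S159A mutant with DMSO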
#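 assay system = mABHD4 protein | compound dosing = single nominal dose of 8.92 µM, 0.89% DMSO final | read-out basis = percent inhibition of probe binding, normalized to plate controls | schedule = Enzyme–compound pre-incubation 45 min, then probe 60 min, both 25 °C | detection = fluorescence polarization, excitation 525 nm, emission 598 nm, BODIPY TMR filters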
# SIAE confirm = human SIAE inhibitors, retest, confirmation, biochemical, fluorescence polarization, FP-Rh probe, triplicate. inhibition, % at 9.66 µM. AID 1117263, 2014. SIAE FP-Rh activity-based probe. 2,300 compounds, 13% hits. shares compounds with SIAE inh;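 active means mean inhibition of the replicates above the hit cutoff set in the primary screen, cut at about 17% in these data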;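 further: 0% = SIAE with DMSO and probe and 100% = probe without SIAE; inhibitors lower polarization as more probe stays unbound to SIAE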
# * hit, by the source's call; x = no result given. The list is not random: actives were taken first. Their share in the collection is about 2%.
SMILES,SIAE inh,PAD4 inh,TCR-CD3 inh,TDP2 absorb,HTRA1 inh,mABHD4 FP,SIAE confirm
CC1(C(=O)NCc2cccc3ccccc23)CCN1CCc1ccccc1 (centres undefined),-1,x,1,5,x,-2,x
Cc1ccc(CNC2CCC23CCC(c2ccccc2)CC3)o1 (centres undefined),-2,x,x,0,x,6,x
COC(=O)c1cnc(SCc2ccc([N+](=O)[O-])cc2)n1C,10,2,10,-9,x,0,x
CC(=O)N1CCc2[nH]c3ccccc3c2C1,-1,-2,-8,1,-6,-1,x
Cc1cc(OCC(=O)NCc2ccncc2)ccc1Cl,1,3,5,11,3,2,x
Oc1ccccc1-c1nc2c3ccccc3c3ccccc3c2[nH]1,27*,2,4,1,-21,-19,-2
Cc1cccc(Cn2cc(CN3CC(N(C)CCCOC(=O)c4cc5ccccc5o4)CS3(=O)=O)nn2)c1 (centres undefined),3,x,x,5,x,3,x
CC1(C)CC(=O)C(C=NCC(N)=O)=C(O)C1,18*,3,7,7,0,-3,-1
COc1ccc2cc(C(=O)N/N=C/c3cc(OC)c(OC)c(OC)c3)[nH]c2c1,28*,2,3,3,0,9,-9
O=S(=O)(c1ccccc1)N1CCN(C(c2ccccc2)c2ccc(OC(F)(F)F)cc2)CC1 (centres undefined),1,-1,-10,-6,-5,1,x
COc1ccc(N=Cc2cc(Cc3ccccc3Cl)cc([N+](=O)[O-])c2O)cc1OC,x,-2,x,x,12,x,x
COc1ccc(C(=O)NC(=S)NNC(=O)c2ccncc2)cc1Br,2,-6,4,-6,4,-4,x
CC(/C=C(\NC(=O)c1ccccc1)C(=O)N=Nc1c(O)[nH]c2ccc(C)cc12)=C\c1ccccc1,21*,-1,5,-4,-22,4,9
COc1ccc2c(c1OC)C(=O)N1c3ccccc3N=C(c3ccc([N+](=O)[O-])cc3)CC21 (centres undefined),21*,2,3,6,-1,3,2
O=C(O)CCN1CC2([N+](=O)[O-])C=CC(=O)C([N+](=O)[O-])(C1)C2CC(=O)c1ccccc1 (centres undefined),17*,-2,-3,9,-2,27,3
CNc1nnc(CSc2nc(C)cc(C)n2)s1,27*,-5,5,-4,5,5,9
Cc1ccc(NC(=O)C(OC(=O)c2ccccc2Cl)c2ccccc2)cc1Cl (centres undefined),-119,0,-6,-9,-42,-92,x
O=[N+]([O-])c1ccc(N/N=C/c2cccc(O)c2)cc1,20*,0,-3,-5,-2,15,-2
Cc1cc(Br)cn2c(Cc3ccccc3)c(-c3ccc(C#N)cc3)nc12,-2,x,-1,1,x,-8,x
CN(C)C(=S)Nc1cccc(-c2n[nH]c(=S)o2)c1,15,0,2,7,3,4,x
Cc1nn(Cc2ccc(C(=O)Nc3nc4c(C)cccc4s3)o2)c(C)c1Br,-18,2,1,-15,-9,-10,x
C=CCN1[C@H](C#N)[C@@H](c2ccc(Br)cc2)[C@H]1CO,-3,x,x,9,x,1,x
COc1ccc(C)cc1S(=O)(=O)N(C)CC(=O)N1CCCC1,-12,2,1,1,-4,-1,x
O=C(NCc1ccccn1)C(=O)NCC1OCCN1S(=O)(=O)c1ccc(F)cc1 (centres undefined),19*,2,0,17,4,0,4
CN(C(=O)c1cccc(N2C(=O)C3C4C=CC(C4)C3C2=O)c1)C1CCCCC1 (centres undefined),19*,4,4,-8,6,-1,3
SMILES,SIAE inh,PAD4 inh,TCR-CD3 inh,TDP2 absorb,HTRA1 inh,mABHD4 FP,SIAE confirm
COc1cccc(C(=O)C2CCCN(Cc3cn(CC(N)=O)c4ccccc34)C2)c1 (centres undefined),19*,4,-3,6,3,-5,0
Cc1c(C2(O)CCCCC2)[nH]c2cnccc12,23*,-4,3,14,2,-2,-3
CS(=O)(=O)NCCCCCCNS(C)(=O)=O,17*,0,4,5,4,-5,0
COc1ccc(Cn2cc(CN3[C@H](CC(C)C)COc4cc(Br)ccc4S3(=O)=O)nn2)cc1,1,x,x,-10,x,-3,x
C=CCNC(=O)c1onc(CSc2ccc(OC)cc2)c1C(=O)O,22*,2,6,1,5,3,-4
CCNc1nc(NCC)nc(N/N=C/c2ccc(N(C)C)cc2)n1,1,6,-7,8,9,4,x
CCN(CC)CCn1c(=N)n(CCO)c2ccccc21,21*,-3,-1,8,-3,2,-7
CCC(C)[C@H](NC(=O)Nc1ccccc1F)C(=O)OC (some centres undefined),22*,0,6,8,-2,3,0
COc1cc(/C=N/NC(=O)c2cc(-c3ccccc3)sc2N)cc(OC)c1OC,31*,3,4,3,x,5,-45
CCCn1c(=O)[nH]c(=O)c2c1nc(-c1ccc(OC)c(Br)c1)n2CCOC,21*,-2,-1,16,-3,-8,-17
COc1ccc(CN=Cc2c(C(=O)O)[nH]c3ccccc23)cc1,-5,-2,-6,-1,7,2,x
COc1ccc(/C=C/C(=O)NC(=S)Nc2cc([N+](=O)[O-])ccc2O)cc1OC,18*,0,50*,4,6,12,-5
CCN(CC)c1ccc(NC(=O)c2ccc3c(c2)OCO3)c(C)c1,20*,-6,2,4,1,3,-5
CCOc1ccccc1NC(=O)N1CCc2ccccc2C1,18*,-2,0,3,8,-1,-1
COc1ccccc1NC(=O)c1ccc(-n2ccnc2)c([N+](=O)[O-])c1,24*,1,-3,-13,4,5,8
O=C(Nc1ccccc1)/C(=C\c1ccccc1)NC(=O)c1ccco1,4,-3,-1,9,x,0,x
